The values below come from publication PMC9394215 (Journal for Immunotherapy of Cancer, 2022).

SMILES strings stand for the structures. A value given as a limit tells only on which side of the number the result lay.

For data set [1] the following is noted: cited from earlier work.
A further data set has as its target T1, Membrane-bound CD73 (Homo sapiens, UniProt P21589).
T1 sequence (P21589 27-574): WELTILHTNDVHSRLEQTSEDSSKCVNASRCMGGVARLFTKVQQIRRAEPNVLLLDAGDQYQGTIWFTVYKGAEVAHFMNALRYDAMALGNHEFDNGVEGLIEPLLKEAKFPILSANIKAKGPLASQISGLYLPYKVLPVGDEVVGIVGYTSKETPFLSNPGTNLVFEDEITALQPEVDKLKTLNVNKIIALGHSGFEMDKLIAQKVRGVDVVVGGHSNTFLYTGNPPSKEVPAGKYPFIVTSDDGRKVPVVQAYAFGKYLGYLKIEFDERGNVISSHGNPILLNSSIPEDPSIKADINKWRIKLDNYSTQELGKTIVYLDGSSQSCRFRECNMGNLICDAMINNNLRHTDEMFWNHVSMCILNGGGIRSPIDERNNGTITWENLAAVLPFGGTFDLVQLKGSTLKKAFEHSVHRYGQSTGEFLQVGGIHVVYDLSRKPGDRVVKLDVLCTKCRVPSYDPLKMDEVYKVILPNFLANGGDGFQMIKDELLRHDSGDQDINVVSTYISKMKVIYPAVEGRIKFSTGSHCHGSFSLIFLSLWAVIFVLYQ
Briefly: Membrane-bound CD73 inhibition. In kind it is biochemical.

In the next data set the target is T2, NTPDase3 (Homo sapiens, UniProt O75355).
T2 sequence (O75355 1-529): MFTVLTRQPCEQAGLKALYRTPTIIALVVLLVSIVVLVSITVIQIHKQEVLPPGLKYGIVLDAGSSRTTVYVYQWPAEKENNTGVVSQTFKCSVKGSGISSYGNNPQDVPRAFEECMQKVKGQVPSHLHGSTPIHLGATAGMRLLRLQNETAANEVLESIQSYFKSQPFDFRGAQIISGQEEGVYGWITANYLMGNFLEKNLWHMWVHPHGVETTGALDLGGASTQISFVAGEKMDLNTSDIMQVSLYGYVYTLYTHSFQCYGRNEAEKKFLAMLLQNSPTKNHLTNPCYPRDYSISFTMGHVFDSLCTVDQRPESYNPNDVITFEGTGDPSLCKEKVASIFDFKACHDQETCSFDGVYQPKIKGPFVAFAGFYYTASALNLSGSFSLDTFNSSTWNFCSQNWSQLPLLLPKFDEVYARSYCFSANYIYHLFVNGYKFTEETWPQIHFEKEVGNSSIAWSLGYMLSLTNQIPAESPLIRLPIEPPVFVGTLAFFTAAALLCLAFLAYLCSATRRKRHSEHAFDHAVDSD
In words: Malachite green assay, NTPDase3 in COS-7 cell membranes. In kind it is biochemical. Summed up:
(§1)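 Human NTPDase2, -3 or -8 was expressed in COS-7 membranes (ca. 100 ng protein, adjusted for 10–20% substrate conversion). Enzyme was preincubated 5 min at 37°C with test compound (50 µM single point, or 0.1–300 µM for curves). It was then incubated 15 min at 37°C with 100 µM ATP in HEPES/CaCl2/MgCl2, pH 7.4, ≤2% DMSO. Malachite green absorbance at 600 nm was corrected by a denatured-enzyme blank; n=3.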

The target in a further data set is T3, NTPDase2 (Homo sapiens, UniProt Q9Y5L3).
T3 sequence (Q9Y5L3 1-495): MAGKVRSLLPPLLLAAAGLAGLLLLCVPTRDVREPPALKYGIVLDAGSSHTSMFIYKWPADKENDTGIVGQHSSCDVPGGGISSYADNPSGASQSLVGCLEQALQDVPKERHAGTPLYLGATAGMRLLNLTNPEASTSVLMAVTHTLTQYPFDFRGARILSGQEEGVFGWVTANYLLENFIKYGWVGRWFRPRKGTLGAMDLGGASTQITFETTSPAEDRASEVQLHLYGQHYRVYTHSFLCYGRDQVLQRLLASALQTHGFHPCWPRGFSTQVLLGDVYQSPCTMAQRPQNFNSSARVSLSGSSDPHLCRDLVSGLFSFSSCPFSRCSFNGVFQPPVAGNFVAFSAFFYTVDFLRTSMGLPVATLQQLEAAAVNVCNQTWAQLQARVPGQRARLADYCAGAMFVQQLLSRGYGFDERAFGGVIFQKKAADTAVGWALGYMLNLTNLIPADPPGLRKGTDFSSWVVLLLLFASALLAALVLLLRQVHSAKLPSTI
Briefly: Malachite green assay, NTPDase2 in COS-7 cell membranes. It is filed as biochemical. Summed up: as §1

The target of a further data set is T4, Soluble CD73 (Homo sapiens, UniProt P21589).
T4 sequence (P21589 27-549 limits assumed): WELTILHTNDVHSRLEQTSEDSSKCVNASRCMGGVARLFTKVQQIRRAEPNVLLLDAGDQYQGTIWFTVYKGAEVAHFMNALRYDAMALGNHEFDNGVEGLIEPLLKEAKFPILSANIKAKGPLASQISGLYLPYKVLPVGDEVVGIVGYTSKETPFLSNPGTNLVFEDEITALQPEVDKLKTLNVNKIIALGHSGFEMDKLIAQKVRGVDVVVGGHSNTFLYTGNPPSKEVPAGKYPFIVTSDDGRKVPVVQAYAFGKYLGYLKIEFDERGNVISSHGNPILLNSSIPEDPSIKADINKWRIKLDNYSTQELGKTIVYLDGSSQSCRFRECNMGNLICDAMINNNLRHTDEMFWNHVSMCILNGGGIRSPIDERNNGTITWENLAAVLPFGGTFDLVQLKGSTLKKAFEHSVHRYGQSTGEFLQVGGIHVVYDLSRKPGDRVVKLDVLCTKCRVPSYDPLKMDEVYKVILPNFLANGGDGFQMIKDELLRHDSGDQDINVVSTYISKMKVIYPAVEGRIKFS
Briefly: CD73 assay with [2,8-3H]AMP. It is filed as biochemical. Summed up: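 A dilution series of test compound was incubated with soluble human CD73 (0.09 µg/mL) and 5.0 µM [2,8-3H]AMP in 25 mM Tris, 140 mM NaCl, 25 mM NaH2PO4, pH 7.4. Incubation ran 25 min at 37°C with shaking. Cold LaCl3/sodium acetate buffer (pH 4.0) precipitated phosphate and unconverted AMP over 30 min on ice. Samples were filtered through GF/B filters and the filtrate collected.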

The mark [2] stands for this setting: read-out: % inhibition at 50 µM.

One may read the IC50 as the midpoint of a concentration-inhibition curve. Low values mean greater potency, high ones weaker potency. One may read the inhibition as the drop in the measured response relative to a control, in per cent. Turning to `Cc1cc(Nc2ncc(Cl)c(Nc3ccccc3S(=O)(=O)C(C)C)n2)c(OC(C)C)cc1C1CCNCC1` [ceritinib, Ceritinib], in data set [1], the “pharmacokinetics in mice versus humans” value was “comparable pharmacokinetics”. In addition, the IC50 against Membrane-bound CD73 is > 50 µM; at NTPDase3, 22.7 ± 4 µM; at NTPDase2 it was > 50 µM; on Soluble CD73, > 50 µM. Besides, the inhibition at 50 µM on Membrane-bound CD73 (setting [2]) is 30%; at NTPDase2 (setting [2]) it was -8%; on Soluble CD73 (setting [2]) it was 33%.
